Assay results pooled from the literature.
Each line is one published result; the experiments were not run side by side.
Technique: competition with immobilised ligand
RPS6KA6 N-terminal kinase domain: Ribosomal protein S6 kinase alpha-6, N-terminal kinase domain (RPS6KA6, Homo sapiens, UniProt Q9UK32)
RPS6KA6 C-terminal kinase domain: Ribosomal protein S6 kinase alpha-6, C-terminal kinase domain (RPS6KA6, Homo sapiens, UniProt Q9UK32)

O=C(c1ccc(Nc2ncc(Cl)c(-c3cc4ccccc4s3)n2)cc1)N1CCC(N2CCCC2)CC1
remaining binding (RPS6KA6 N-terminal kinase domain; binding; 1 µM): 46%

O=C(NS(=O)(=O)c1ccc(NCC2CCOCC2)c([N+](=O)[O-])c1)c1ccc(N2CCN(Cc3ccc(C(F)(F)F)cc3-c3ccc(Cl)cc3)CC2)cc1Oc1cnc2[nH]ccc2c1
remaining binding (RPS6KA6 C-terminal kinase domain; cell-free assay; 1 µM): 100%

CNC(=O)[C@@H]1CC[C@@H](n2c(-c3ccc4cnccc4c3)nc3ccc(C(=O)NCc4cccc(C(N)=O)c4)cc32)C1
remaining binding (RPS6KA6 C-terminal kinase domain; binding; 1 µM): 97%

CC1CCCN1c1nccc(-c2cnn3ncccc23)n1 (centres unmarked)
remaining binding (RPS6KA6 C-terminal kinase domain; binding; 1 µM): 100%

O=C1NC(c2ccccn2)Sc2ccccc21 (centres unmarked)
remaining binding (RPS6KA6 N-terminal kinase domain; cell-free assay; 1 µM): 96%

COc1cc(C(=O)N2CCC(N3CCN(C)CC3)CC2)ccc1Nc1ncc2c(n1)N(C)c1ccccc1C(=O)N2C
remaining binding (RPS6KA6 C-terminal kinase domain; binding; 10 µM): 2.2%

CCCCN(CCCC)C(=O)CN1C[C@@H](c2cc(OC)c3c(c2)OCO3)[C@H](C(=O)O)[C@H]1CC(C)(C)CCC
remaining binding (RPS6KA6 N-terminal kinase domain; cell-free assay; 1 µM): 96.6%

CN(C)c1ncc(F)c(-c2cnn3ncccc23)n1
remaining binding (RPS6KA6 C-terminal kinase domain; binding; 1 µM): 98%

O=C(NCCCN1CCOCC1)c1ccc(Nc2nccc(-c3cc4ccccc4s3)n2)cc1
remaining binding (RPS6KA6 N-terminal kinase domain; binding; 1 µM): 67%

CN([C@@H]1CCc2c(CC(=O)O)c3ccccc3n2C1)S(=O)(=O)c1ccc(F)cc1
remaining binding (RPS6KA6 C-terminal kinase domain; cell-free assay; 1 µM): 100%

Cc1cnc(Nc2ccc(C(=O)N3CCC(N4CCCC4)CC3)cc2)nc1-c1cc2ccccc2s1
remaining binding (RPS6KA6 C-terminal kinase domain; binding; 1 µM): 72%

COc1cnc(Nc2cccc(S(N)(=O)=O)c2)nc1N1CCN(c2ccccc2)C(=O)C1
remaining binding (RPS6KA6 C-terminal kinase domain; binding; 1 µM): 92%

Cc1cc(-n2nc(Cc3cc(F)cc(C(F)(F)F)c3)nc2C)ccc1C(N)=O
remaining binding (RPS6KA6 N-terminal kinase domain; cell-free assay; 1 µM): 89%

COc1cnc(Nc2cccc(S(N)(=O)=O)c2)nc1N1CCN(c2ccccc2)CC1
remaining binding (RPS6KA6 N-terminal kinase domain; binding; 1 µM): 73%

CCN1CCN(Cc2ccc(C(=O)Nc3ccc(C)c(Oc4ccc5c(c4)CC(=O)N5)c3)cc2C(F)(F)F)CC1
remaining binding (RPS6KA6 N-terminal kinase domain; binding; 1 µM): 100%

O=C(NCC1CCOCC1)c1n[nH]cc1NC(=O)c1c(F)cccc1F
remaining binding (RPS6KA6 C-terminal kinase domain; binding; 1 µM): 99%

COc1ccc2c(c1)O[C@@H](c1ccc(OC)c(OC)c1)C[C@H]2NC(=O)C1(c2ccc3c(c2)OC(F)(F)O3)CC1
remaining binding (RPS6KA6 N-terminal kinase domain; cell-free assay; 1 µM): 84%

CN(c1nccc(-c2cnn3ncccc23)n1)C1CC1
remaining binding (RPS6KA6 C-terminal kinase domain; binding; 1 µM): 100%

O=C(NCCCN1CCOCC1)c1ccc(Nc2ncc(Cl)c(-c3ccc(Cl)s3)n2)cc1
remaining binding (RPS6KA6 C-terminal kinase domain; binding; 1 µM): 85%

COc1ncc2cc3ccccc3nc2c1C#N
remaining binding (RPS6KA6 N-terminal kinase domain; cell-free assay; 5 µM): 100%

c1cncc(-c2cccc(Nc3nccc(NC4CCCCC4)n3)c2)c1
remaining binding (RPS6KA6 C-terminal kinase domain; binding; 10 µM): 87%

CN(C)c1nccc(-c2cnn3ncccc23)n1
remaining binding (RPS6KA6 N-terminal kinase domain; binding; 1 µM): 92%

O=C(O)[C@H]1[C@H](Cn2nnc3ccccc3c2=O)CC[C@@H]1C(=O)c1ccc(OCCC2CCOCC2)cc1
remaining binding (RPS6KA6 C-terminal kinase domain; cell-free assay; 1 µM): 97%

O=C(Nc1c[nH]nc1C(=O)NC1CCNCC1)c1cc(F)cc(F)c1
remaining binding (RPS6KA6 N-terminal kinase domain; binding; 1 µM): 94%

N[C@@H]1CCN(c2nccc(-c3cnn4ncccc34)n2)C1
remaining binding (RPS6KA6 N-terminal kinase domain; binding; 1 µM): 100%

NS(=O)(=O)c1cc(NC(=O)C2(c3ccccc3Cl)CC2)ccc1Oc1cccc(Cl)c1
remaining binding (RPS6KA6 C-terminal kinase domain; cell-free assay; 1 µM): 96%

FC(F)(F)Oc1cccc(-c2cnc3ccc(-c4ccncc4)nn23)c1
remaining binding (RPS6KA6 C-terminal kinase domain; binding; 5 µM): 34%

Nc1ncc2c(n1)-c1c([nH]c3ccc(C#CC4CC4)cc13)CCCC2
remaining binding (RPS6KA6 N-terminal kinase domain; binding; 1 µM): 78%

CN(C)c1nccc(-c2cnc3ncccn23)n1
remaining binding (RPS6KA6 N-terminal kinase domain; binding; 1 µM): 69%

O=C(c1ccc(Nc2nccc(-c3cc4ccccc4s3)n2)cc1)N1CCC(N2CCCC2)CC1
remaining binding (RPS6KA6 C-terminal kinase domain; binding; 1 µM): 63%

Cc1cnn2ncc(-c3ccnc(N(C)C)n3)c2c1
remaining binding (RPS6KA6 N-terminal kinase domain; binding; 1 µM): 82%

O=C(c1ccc(Nc2ncc(Cl)c(-c3ccc(Cl)s3)n2)cc1)N1CCC(N2CCCC2)CC1
remaining binding (RPS6KA6 N-terminal kinase domain; binding; 1 µM): 41%
